Data as given in ChEMBL document CHEMBL4602726, “Discovery of the First Vitamin K Analogue as a Potential Treatment of Pharmacoresistant Seizures” (J Med Chem, 2020).

Tests used:
[1] = Toxicity in CF1 mouse assessed as induction of abdominal constriction measured at time of treatment by writhing test; settings: in vivo
[2] = Toxicity in CF1 mouse assessed as induction of motor impairment during acute (1 hr) observation period by rotarod assay; settings: mouse, in vivo, 1 h
Outline: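 Male CF-1 mice, ip dosing in miglyol 840/DMSO (95%/5%), up to 800 mg/kg. Rotarod at 6 rpm done 1 h after dosing, on the same animals just before 6 Hz testing. Falling three times within one minute scored as impaired; animals also inspected visually.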

[3] = target: Cytochrome P450 2D6 (Homo sapiens, UniProt P10635); assay: Inhibition of CYP2D6 in human liver microsomes using isoform-specific probe substrates incubated for 15 to 30 mins by LC-MS/MS analysis; format: ADME
Chain of Cytochrome P450 2D6 (P10635 whole entry, canonical isoform): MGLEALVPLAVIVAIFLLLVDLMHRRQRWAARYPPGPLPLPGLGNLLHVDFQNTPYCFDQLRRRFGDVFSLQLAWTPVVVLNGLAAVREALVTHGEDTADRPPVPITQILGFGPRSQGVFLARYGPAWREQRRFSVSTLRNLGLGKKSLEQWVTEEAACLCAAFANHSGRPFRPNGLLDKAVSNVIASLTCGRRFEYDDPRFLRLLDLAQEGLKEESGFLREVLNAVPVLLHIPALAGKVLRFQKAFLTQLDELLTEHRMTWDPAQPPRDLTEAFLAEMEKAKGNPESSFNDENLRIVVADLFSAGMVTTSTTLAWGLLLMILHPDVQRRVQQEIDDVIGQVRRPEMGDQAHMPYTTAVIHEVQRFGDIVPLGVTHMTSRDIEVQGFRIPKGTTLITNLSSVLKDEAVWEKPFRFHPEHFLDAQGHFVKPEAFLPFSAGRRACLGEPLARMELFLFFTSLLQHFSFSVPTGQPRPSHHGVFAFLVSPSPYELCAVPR
Outline: (§1)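 Pooled mixed-gender human liver microsomes 0.2 mg/mL in 100 mM potassium phosphate with 2 mM NADPH. Isoform-specific probe substrates near Km. Organic solvent ≤1% final. Incubated 37°C for 15–30 min, quenched with acetonitrile plus internal standard. Probe metabolites measured by LC-MS/MS; percent inhibition versus vehicle, IC50 by variable-slope sigmoid fit.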

[4] = Drug level in CD1 mouse plasma at 400 mg/kg, ip after 2 hrs by LC-MS/MS analysis; format: ADME, organism-based
Outline: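 Male mice fasted overnight and given ip dose in 95% Miglyol 840/5% DMSO. Plasma precipitated 3:1 with acetonitrile plus internal standard. Brain homogenized 3:1 in PBS, then acetonitrile extraction. LC-MS/MS in MRM mode, standard curve 1 ng/mL–10 μg/mL. Ratio = mean tissue (ng/g) over mean plasma (ng/mL) concentration.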

[5] = target: Cytochrome P450 3A4 (Homo sapiens, UniProt P08684); assay: Inhibition of CYP3A4 in human liver microsomes using isoform-specific probe substrates incubated for 15 to 30 mins by LC-MS/MS analysis; format: ADME; outline: as §1
Chain of Cytochrome P450 3A4 (P08684 whole entry, canonical isoform): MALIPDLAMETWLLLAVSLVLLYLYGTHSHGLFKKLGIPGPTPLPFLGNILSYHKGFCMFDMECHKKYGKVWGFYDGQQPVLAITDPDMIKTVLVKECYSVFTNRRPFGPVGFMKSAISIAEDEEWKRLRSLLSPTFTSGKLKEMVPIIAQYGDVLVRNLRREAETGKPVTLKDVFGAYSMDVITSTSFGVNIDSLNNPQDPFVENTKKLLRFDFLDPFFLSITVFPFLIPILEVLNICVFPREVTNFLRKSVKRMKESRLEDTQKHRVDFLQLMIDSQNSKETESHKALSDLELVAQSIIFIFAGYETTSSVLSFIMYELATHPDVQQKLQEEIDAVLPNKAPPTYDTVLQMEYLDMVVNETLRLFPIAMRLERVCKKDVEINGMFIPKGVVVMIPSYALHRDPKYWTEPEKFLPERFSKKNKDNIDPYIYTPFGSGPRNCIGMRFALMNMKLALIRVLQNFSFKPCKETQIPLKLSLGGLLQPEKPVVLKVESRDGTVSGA

[6] = Toxicity in CF1 mouse assessed as induction of motor/sedative effects at 400 mg/kg, ip; format: organism-based; settings: in vivo
Outline: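 Rotarod at 6 rpm on the same animals immediately before 6 Hz stimulation, 1 h after ip dosing. A mouse falling three times within one minute was scored impaired.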

For `CC(C)CCNC1=CC(=O)c2ccccc2C1=O`, the Activity [1] was “Toxic”, the TD50 [2] was over 800 mg/kg and the IC50 [3] was over 100 µM. The concentration at 2 h [4] was 2750 ng/mL, the IC50 [5] was over 100 µM and the Activity [6] was “Non-Toxic”.
